Test [1] deals with OVSAHO. The test is described as follows: Cytotoxicity against human OVSAHO cells assessed as inhibition of cell growth incubated for 72 hrs by MTT assay. The class given is functional, cell-based. The essentials: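 OVSAHO cells incubated 72 h with each EISA substrate across a concentration series; viability measured and IC50 derived.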
A short description of test [2]: Cytotoxicity against mouse GEMM 4306 cells assessed as inhibition of cell growth incubated for 72 hrs by MTT assay. Conditions: GEMM 4306, 72 h. The class given is functional, cell-based. The essentials: (§1)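 Cell viability after 72 h continuous exposure of each ovarian or CHO cell line to the substrate over a concentration series. IC50 is taken from the 72 h viability curves.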

In test [3] the test system is OVSAHO. In words: Cytotoxicity against human OVSAHO cells assessed as enhancement in cell growth inhibition at 20 uM incubated for 24 hrs in presence of 1 to 20 uM ethyl (2-((cyanocarbonyl)(2,4-dimethoxyphenyl)amino)-2-(thiophen-2-yl)acetyl)glycinate by MTT assay. The class given is functional, cell-based. The essentials:
(§2)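 OVSAHO cells are co-treated for 24 h with the EISA substrate at a fixed 20 μM plus the partner drug over its concentration range. Viability is compared with substrate alone and drug alone. Significance is given as p thresholds (ns, *, **, ***).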

Test [4] relates to OVSAHO. In words: Cytotoxicity against human OVSAHO cells assessed as enhancement in cell growth inhibition at 20 uM incubated for 24 hrs in presence of 50 to 200 nM methyl (5R,7R,8S)-7-hydroxy-8-methyl-15-oxo-5,6,7,8,14,15-hexahydro-13H-16-oxa-4b,8a,14-triaza-5,8-methanodibenzo[b,h]cycloocta[jkl]cyclopenta[e]-as-indacene-7-carboxylate by MTT assay. The class given is functional, cell-based. The essentials: as §2

Test [5] deals with OVSAHO. In words: Cytotoxicity against human OVSAHO cells assessed as enhancement in cell growth inhibition at 20 uM incubated for 24 hrs in presence of 25 to 50 uM talazoparib by MTT assay. It is filed as functional, cell-based. In a few lines: as §2
In test [6] the test system is OVSAHO. The test is described as follows: Cytotoxicity against human OVSAHO cells assessed as enhancement in cell growth inhibition at <5 uM incubated for 24 to 72 hrs in presence of doxorubicin by MTT assay. It is filed as functional, cell-based. Conditions: time 24-72 hrs. The essentials:
(§3)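 OVSAHO cells are exposed to a series of substrate concentrations combined with doxorubicin, alongside each agent alone. Viability is read at 24 h, 48 h and 72 h. Single-agent doxorubicin was also run at 1.25, 2.5 and 5 μM. Significance is given as p thresholds.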

For test [7], the system named is OVSAHO. The test is described as follows: Cytotoxicity against human OVSAHO cells assessed as enhancement in cell growth inhibition at 20 uM incubated for 24 hrs in presence of 1.25 to 5 uM 3-((4-(tert-butyl)phenyl)sulfonyl)acrylonitrile by MTT assay. The class given is functional, cell-based. In a few lines:
as §2

Test [8] deals with OVSAHO. In words: Cytotoxicity against human OVSAHO cells assessed as enhancement in cell growth inhibition at 20 uM incubated for 24 hrs in presence of 1.25 to 2.5 uM cisplatin by MTT assay. The class given is functional, cell-based. In a few lines: as §2
The subject of test [9] is OVSAHO. In words: Cytotoxicity against human OVSAHO cells assessed as enhancement in cell growth inhibition at 20 uM incubated for 24 hrs in presence of 2.5 to 10 uM paclitaxel by MTT assay. It is filed as functional, cell-based. The essentials:
as §2

For test [10], the system named is OVSAHO. The test is described as follows: Cytotoxicity against human OVSAHO cells assessed as enhancement in cell growth inhibition at 10 to 20 uM incubated for 24 to 72 hrs in presence of doxorubicin by MTT assay. The class given is functional, cell-based. Conditions: dose 10-20 µM, time 24-72 hrs. In a few lines: as §3
In test [11] the test system is OVSAHO. In words: Cytotoxicity against human OVSAHO cells assessed as enhancement in cell growth inhibition at 20 uM incubated for 24 hrs in presence of 0.5 to 2 uM 2-((4-(cyclopropanecarbonyl)piperazin-1-yl)methyl)benzo[d]isothiazol-3(2H)-one by MTT assay. It is filed as functional, cell-based. In a few lines:
as §2

In test [12] the test system is OVSAHO. In words: Cytotoxicity against human OVSAHO cells assessed as enhancement in cell growth inhibition at 20 uM incubated for 24 hrs in presence of 25 to 50 uM Bortezomib by MTT assay. It is filed as functional, cell-based. The essentials: as §2
A short description of test [13]: Cytotoxicity against human A2780-Res cells assessed as inhibition of cell growth incubated for 72 hrs by MTT assay. It is filed as functional, cell-based. In a few lines: as §1
A short description of test [14]: Cytotoxicity against CHOK cells assessed as inhibition of cell growth incubated for 72 hrs by MTT assay. It is filed as functional, cell-based. Conditions: Cricetulus griseus. The essentials:
as §1

Test [15] relates to OVSAHO. In words: Cytotoxicity against human OVSAHO cells assessed as cell viability at 20 uM incubated for 24 hrs in presence of doxorubicin by MTT assay (reference value: 120%). It is filed as functional. Conditions: read-out: Activity.
The test system of test [16] is OVSAHO. In words: Cytotoxicity against human OVSAHO cells assessed as inhibition of cell growth at 1.25 to 5 uM incubated for 24 hrs by MTT assay relative to control. The class given is functional. More on the design: scale not given: the % may be the effect or the level left. Conditions: dose 1.25-5 µM. The essentials:
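OVSAHO cells treated with doxorubicin alone at 1.25, 2.5 and 5 μM for 24 h; cell viability measured.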

Each structure is given as a SMILES string. The source made the active and inactive calls. Square brackets hold non-standard residues; d marks the D form. Peptide text beside a SMILES is read from it. * marks the point of attachment. d(pY) = N[C@H](Cc1ccc(OP(=O)(O)O)cc1)C(=O)O; Acetyl(2-naphthyl) = O=C(Cc1ccc2ccccc2c1)*

Consider `COC(=O)CC[C@@H](NC(=O)[C@@H](Cc1ccc(OP(=O)(O)O)cc1)NC(=O)[C@@H](Cc1ccccc1)NC(=O)[C@@H](Cc1ccccc1)NC(=O)[C@@H](CC(C)C)NC(=O)Cc1ccc2ccccc2c1)C(=O)OC`, for which the IC50 in test [1] is more than 200 µM.
The same measure, in the same setting: as for `COC(=O)CC[C@@H](NC(=O)[C@@H](Cc1ccc(OP(=O)(O)O)cc1)NC(=O)[C@@H](Cc1ccccc1)NC(=O)[C@@H](Cc1ccccc1)NC(=O)[C@H](CC(C)C)NC(=O)Cc1ccc2ccccc2c1)C(=O)OC`, the figure is 46.9 µM.
Regarding `COC(=O)CC[C@@H](NC(=O)[C@@H](Cc1ccc(OP(=O)(O)O)cc1)NC(=O)[C@@H](Cc1ccccc1)NC(=O)[C@@H](Cc1ccccc1)NC(=O)[C@@H](Cc1ccccc1)NC(=O)Cc1ccc2ccccc2c1)C(=O)OC`, the IC50 in test [1] is more than 200 µM.
Still for that read-out and setting: as for `COC(=O)CC[C@@H](NC(=O)[C@@H](Cc1ccc(OP(=O)(O)O)cc1)NC(=O)[C@H](CC(C)C)NC(=O)[C@@H](Cc1ccccc1)NC(=O)[C@@H](Cc1ccccc1)NC(=O)Cc1ccc2ccccc2c1)C(=O)OC`, the figure is 70.5 µM.
In the case of `COC(=O)CC[C@@H](NC(=O)[C@@H](Cc1ccc(OP(=O)(O)O)cc1)NC(=O)[C@@H](Cc1ccccc1)NC(=O)[C@@H](Cc1ccccc1)NC(=O)Cc1ccc2ccccc2c1)C(=O)OC` ({Acetyl(2-naphthyl)}-[dF][dF][d(pY)][dE](OMe)-OMe), the IC50 in test [2], in test [13] and in test [14] was more than 200 µM in each case. Also, the result in test [3], in test [5], in test [6], in test [9], in test [11] and in test [12] was inactive. In addition, the result in test [4], in test [7], in test [8] and in test [10] was Active. Moreover, the viability at 20 µM in test [15] stood at 20%.
`COc1cccc2c1C(=O)c1c(O)c3c(c(O)c1C2=O)C[C@@](O)(C(=O)CO)C[C@@H]3O[C@H]1C[C@H](N)[C@H](O)[C@H](C)O1` [DOXORUBICIN]: in [16], the Activity is listed as approximately 75%.

The values are drawn from ChEMBL document CHEMBL5331146, “Evaluating Alkaline Phosphatase-Instructed Self-Assembly of d-Peptides for Selectively Inhibiting Ovarian Cancer Cells” (J Med Chem, 2023).
